According to ChEMBL document CHEMBL1133473, “Synthesis and antiviral activity of 4-benzyl pyridinone derivatives as potent and selective non-nucleoside human immunodeficiency virus type 1 reverse transcriptase inhibitors” (J Med Chem, 2000):
“And” between values parts separate entries of the source, which are not always exact repeats. Equal entries are not always repeated.

What was measured:
[1] = system: Human immunodeficiency virus 1; test: Selectivity index is the ratio of CC50 to IC50; type: functional
CEM-SS [2] = test: Tested for cytotoxic concentration on HIV-I Lai wild type in CEM-SS cell line; type: functional; conditions: Homo sapiens
In short: (§1)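 CEM-SS cells, uninfected, cultured 5 days with compound. Compounds were taken from a DMSO solution at 10^-2 M (10^-3 M or lower if insoluble), diluted 1:100 in medium, then serially diluted in medium.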

CEM-SS [3] = test: Tested for inhibitory concentration on HIV-I Lai wild type in CEM-SS cell line; type: functional, cell-based; conditions: Homo sapiens
In short: (§2)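 CEM-SS lymphocytic cells infected with 100 TCID50 of HIV-1 LAI, or of the nevirapine-resistant N119 strain carrying an RT codon 181 mutation. Virus adsorbed 30 min, unbound virus removed by two washes, then cells cultured 5 days with serial compound dilutions. Read-out: RT activity of particles released into the supernatant. IC50 from a computer median effect plot of dose-effect data.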

[4] = system: Human immunodeficiency virus 1; test: Tested for inhibitory concentration on HIV-I nevirapine resistant strain.; type: functional, organism-based; in short: as §2
[5] = system: Human immunodeficiency virus 1; test: Inhibitory concentration against HIV-1 Bal/Mono; type: functional, organism-based
In short: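 Macrophage-tropic HIV-1 Bal in monocyte-derived macrophages kept serum-free in AIM V medium with 100 U/mL GM-CSF. Virus output measured as supernatant particle-associated RT activity.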

[6] = system: Human immunodeficiency virus 1; test: Tested for cytotoxic concentration on HIV-I nevirapine resistant strain.; type: functional; in short: as §1
[7] = Cytotoxicity against PBMC cells infected with HIV-2 D 194; type: functional; conditions: Human immunodeficiency virus 2, PBMC
[8] = Cytotoxicity against Macrophages infected with HIV-1 Bal/Mono; type: functional; conditions: Human immunodeficiency virus 1
[9] = Inhibitory concentration against HIV-2 D 194; type: functional
In short: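 Cell-based antiviral assay against this HIV-2 isolate. Compounds were dissolved in DMSO as 10^-2 M stocks, or 10^-3 M or lower when insoluble, diluted 1% in culture medium, then serially diluted in medium. Virus production was read as reverse transcriptase activity of particles released into the culture supernatant. IC50 was taken from a median-effect plot of the dose-effect data.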

MT4 [10] = test: Cytotoxicity against MT-4 cells infected with HIV-1 AZTres; type: functional; conditions: Homo sapiens
[11] = target: Human immunodeficiency virus type 1 reverse transcriptase (Human immunodeficiency virus 1, UniProt Q72547); test: Tested for inhibitory concentration on HIV-1 Reverse transcriptase in the presence of poly(c)-oligo-(dG)
In short: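 Recombinant HIV-1 RT purified from yeast, 20-50 nM. Reaction at 37 °C for 10 min in 50 mM Tris-HCl pH 8.0, 5 mM MgCl2, 4 mM DTT, 80 mM KCl, BSA, 0.48 A260 units/mL poly(C)-oligo(dG) (5:1), 2 µM dGTP plus [3H]dGTP. Stopped with cold 10% TCA plus 0.1 M pyrophosphate; precipitates filtered, scintillation counted. Compounds dissolved in DMSO.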

[12] = system: Human immunodeficiency virus 1; test: Inhibitory concentration against HIV-1 AZTres.; type: functional, organism-based
In short: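 AZT-resistant HIV-1 isolate A018 G910-6 tested in cell culture; virus production measured as RT activity of particles released into the culture supernatant.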

[13] = Cytotoxicity against PBMC cells infected with HIV-1 IIIB strain; type: functional; conditions: Human immunodeficiency virus 1, PBMC
[14] = system: Human immunodeficiency virus 1; test: Selectivity index is the ratio of CC50 to IC50 against HIV-1 nevirapine resistant strain; type: functional
MT4 [15] = test: Cytotoxicity against MT-4 cells infected with HIV-1 IIIB strain; type: functional; conditions: Homo sapiens
[16] = system: Human immunodeficiency virus 1; test: Inhibitory concentration against HIV-1 IIIB strain; type: functional, organism-based
In short: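 MT4 cells infected with HIV-1 IIIB; antiviral effect read as protection from virus-induced cytopathogenicity by MTT. Compounds taken from DMSO stock, diluted in culture medium.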

Row | Compound | SI [1] | CC50 (CEM-SS [2]) | IC50 (CEM-SS [3]) | other results
1 | CCc1cc(N)c(O)nc1C | >3 | > 100 µM | 30 µM | –
2 | CCc1c(C)nc(O)c([N+](=O)[O-])c1Sc1cc(C)cc(C)c1 | – | – | – | IC50 [4]: 0.26 µM
3 | CCc1c(C)[nH]c(=O)c(NC=O)c1Cc1cc(C)cc(C)c1 | >3333 | > 10 µM | 0.003 µM | IC50 [4]: 2.9 µM; IC50 [5]: 0.021 µM; CC50 [6]: > 10 µM; CC50 [7]: > 10 µM; CC50 [8]: > 10 µM; IC50 [9]: > 10 µM; CC50 (MT4 [10]): > 10 µM; IC50 [11]: 0.2 µM; IC50 [12]: 0.071 µM; CC50 [13]: > 10 µM; SI [14]: >3; CC50 (MT4 [15]): > 10 µM
4 | Cc1cn([C@H]2C[C@H](N=[N+]=[N-])[C@@H](CO)O2)c(=O)[nH]c1=O [ZIDOVUDINE] | >33333 | – | 0.003 µM | –
5 | CCC(=O)Nc1c(O)ncc(C)c1Sc1cc(C)cc(C)c1 | >2 | – | 41.4 µM | –
6 | CCc1c(C)nc(O)c(NCc2cc(C)c(C)cc2OC)c1Cc1cc(C)cc(C)c1 | – | > 1 µM | 1 µM | –
7 | CCc1c(C)[nH]c(=O)c(NC)c1Cc1cc(C)cc(C)c1 | >333 | > 10 µM | 0.03 µM | IC50 [4]: 1.7 µM; IC50 [5]: 0.72 µM; CC50 [6]: > 10 µM; CC50 [7]: > 10 µM; CC50 [8]: > 10 µM; IC50 [9]: > 10 µM; CC50 (MT4 [10]): > 10 µM; IC50 [12]: 0.076 µM; CC50 [13]: > 10 µM; SI [14]: >5.5 and >10; CC50 (MT4 [15]): > 10 µM
8 | CC(C)=CCN1Cc2cc(Cl)cc3[nH]c(=S)n(c23)C[C@@H]1C | – | – | – | IC50 [4]: > 10 µM; CC50 [6]: > 10 µM
9 | CCc1c(C)nc(O)c(NC(=O)C(C)(C)C)c1C(C)(O)c1cc(C)cc(C)c1 (stereo not drawn) | >8 | > 100 µM | 12 µM | –
10 | CCc1c(C)nc(OC)c(NC(=O)C(C)(C)C)c1C(O)c1cc(C)cc(C)c1 (stereo not drawn) | – | > 1 µM | > 1 µM | –
11 | CCc1c(C)nc(O)c(NC(C)=O)c1Sc1cc(C)cc(C)c1 | 1600 | – | 0.05 µM | –
12 | CCc1c(C)nc(O)c(N)c1C(=O)c1cc(C)cc(C)c1 | >1666 | > 10 µM | 0.006 µM | IC50 [4]: 1.3 µM; IC50 [5]: 0.017 µM; CC50 [6]: > 10 µM; CC50 [7]: > 10 µM; CC50 [8]: > 10 µM; IC50 [9]: > 10 µM; CC50 (MT4 [10]): > 10 µM; IC50 [11]: 0.1 µM; IC50 [12]: 0.025 µM; CC50 [13]: > 10 µM; IC50 [16]: 0.085 µM and 0.02 µM; SI [14]: >7; CC50 (MT4 [15]): > 10 µM
13 | CCc1c(C)nc(O)c(NC(=O)CNC(=O)OC(C)(C)C)c1Cc1cc(C)cc(C)c1 | 12 | 86 µM | 6.7 µM | –
14 | CCOC(=O)Nc1c(O)ncc(C)c1Sc1cc(C)cc(C)c1 | >13 | – | 7.5 µM | –
15 | CCc1c(C)nc(OC)c2c1C(c1cc(C)cc(C)c1)OC(O)(C(C)(C)C)N2 (stereo not drawn) | >2 | > 10 µM | 4.2 µM | –
16 | CCc1c(C)nc(O)c(N)c1Cc1ccccc1 | >136 | > 100 µM | 0.73 µM | –
17 | CCc1c(C)nc(OC)c(NC(C)=O)c1C(C)(OC(C)=O)c1cc(C)cc(C)c1 (stereo not drawn) | >4 | > 10 µM | 2.5 µM | –
